From ChEMBL document CHEMBL1123663, “Double-headed haptens with pyrocatechol (poison ivy like) and methylene lactone functional groups: a search for skin-tolerance inducers” (1987)

How the values were obtained:
Assay type in all cases: functional
Cavia porcellus [1] = species on record: Cavia porcellus; experiment: Open epicutaneous test for sensitization in presence of lactone 8 (pretreated with bihapten 1)as sensitizer on guinea pigs with skin intensity test scale (definite erythema covering the whole test area); Value indicates number of animals
In short: (§1)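 Female Himalayan spotted guinea pigs (300–500 g) sensitized with three intradermal nuchal injections (0.1 mL) on alternate days of the hapten (2.5% w/v) emulsified 1:1 in Freund's complete adjuvant/saline. Elicitation by open epicutaneous test with the hapten at 2% w/v in 4:1 acetone/olive oil. Eight animals per group, with FCA-treated controls. Average skin reaction is the sum of test scores divided by the number of animals tested.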

Cavia porcellus [2] = species on record: Cavia porcellus; experiment: Open epicutaneous test for sensitization in presence of lactone 8 as sensitizer on guinea pigs with skin intensity test scale (no reaction); Value indicates number of animals; in short: as §1
Cavia porcellus [3] = species on record: Cavia porcellus; experiment: Open epicutaneous test for sensitization in presence of lactone 8 as sensitizer on guinea pigs with skin intensity test scale (slight erythema not covering the whole test area); Value indicates number of animals; in short: as §1
Cavia porcellus [4] = species on record: Cavia porcellus; experiment: Open epicutaneous test for sensitization in presence of lactone 8 as sensitizer on guinea pigs with skin intensity test scale (erythema plus swelling going well beyond); Value indicates number of animals; in short: as §1
Cavia porcellus [5] = species on record: Cavia porcellus; experiment: Open epicutaneous test for sensitization in presence of lactone 8 as sensitizer on guinea pigs as number of positive animals responded; in short: as §1
Cavia porcellus [6] = species on record: Cavia porcellus; experiment: Open epicutaneous test for sensitization in presence of bihapten 1 as sensitizer on guinea pigs with skin intensity test scale (no reaction); Value indicates number of animals; in short: as §1
Cavia porcellus [7] = species on record: Cavia porcellus; experiment: Open epicutaneous test for sensitization as average skin reaction in presence of lactone 8 as sensitizer on guinea pigs; Value indicates number of animals; in short: as §1
Cavia porcellus [8] = species on record: Cavia porcellus; experiment: Open epicutaneous test for sensitization as average skin reaction in presence of lactone 8 (pretreated with bihapten 1) as sensitizer on guinea pigs; Value indicates number of animals; in short: as §1
Cavia porcellus [9] = species on record: Cavia porcellus; experiment: Open epicutaneous test for sensitization in presence of bihapten 1 as sensitizer on guinea pigs with skin intensity test scale (erythema plus swelling going well beyond the); Value indicates number of animals; in short: as §1
Cavia porcellus [10] = species on record: Cavia porcellus; experiment: Open epicutaneous test for sensitization in presence of lactone 8 as sensitizer on guinea pigs with skin intensity test scale (erythema plus swelling of the test area); Value indicates number of animals; in short: as §1
Cavia porcellus [11] = species on record: Cavia porcellus; experiment: Open epicutaneous test for sensitization in presence of bihapten 1 as sensitizer on guinea pigs with skin intensity test scale (erythema plus swelling of the test area); Value indicates number of animals; in short: as §1
Cavia porcellus [12] = species on record: Cavia porcellus; experiment: Open epicutaneous test for sensitization in presence of lactone 8 (pretreated with bihapten 1)as sensitizer on guinea pigs with skin intensity test scale (erythema plus swelling going well beyond); Value indicates number of animals; in short: as §1
Cavia porcellus [13] = species on record: Cavia porcellus; experiment: Open cutaneous test for sensitization in presence of lactone 8 (pretreated with bihapten 1)as sensitizer on guinea pigs with skin intensity test scale (slight erythema not covering the whole test area); Value indicates number of animals; in short: as §1
Cavia porcellus [14] = species on record: Cavia porcellus; experiment: Open epicutaneous test for sensitization in presence of lactone 8 (pretreated with bihapten 1) as sensitizer on guinea pigs as number of positive animals responded; in short: as §1
Cavia porcellus [15] = species on record: Cavia porcellus; experiment: Open epicutaneous test for sensitization in presence of lactone 8 (pretreated with bihapten 1)as sensitizer on guinea pigs with skin intensity test scale (no reaction); Value indicates number of animals; in short: as §1
Cavia porcellus [16] = species on record: Cavia porcellus; experiment: Open epicutaneous test for sensitization in presence of bihapten 1 as sensitizer on guinea pigs as number of positive animals responded; in short: as §1
Cavia porcellus [17] = species on record: Cavia porcellus; experiment: Open epicutaneous test for sensitization as average skin reaction in presence of bihapten 1 as sensitizer on guinea pigs; Value indicates number of animals; in short: as §1
Cavia porcellus [18] = species on record: Cavia porcellus; experiment: Open epicutaneous test for sensitization in presence of lactone 8 as sensitizer on guinea pigs with skin intensity test scale (definite erythema covering the whole test area); Value indicates number of animals; in short: as §1
Cavia porcellus [19] = species on record: Cavia porcellus; experiment: Open epicutaneous test for sensitization in presence of bihapten 1 as sensitizer on guinea pigs with skin intensity test scale (slight erythema not covering the whole test area); Value indicates number of animals; in short: as §1
Cavia porcellus [20] = species on record: Cavia porcellus; experiment: Open epicutaneous test for sensitization in presence of bihapten 1 as sensitizer on guinea pigs with skin intensity test scale (definite erythema covering the whole test area); Value indicates number of animals; in short: as §1
Cavia porcellus [21] = species on record: Cavia porcellus; experiment: Open epicutaneous test for sensitization in presence of lactone 8 (pretreated with bihapten 1)as sensitizer on guinea pigs with skin intensity test scale (erythema plus swelling of the test area); in short: as §1
Cavia porcellus [22] = species on record: Cavia porcellus; experiment: Open cutaneous test for sensitization in presence of lactone 8 as sensitizer on guinea pigs with skin intensity test scale (no reaction); Value indicates number of animals; in short: as §1
Cavia porcellus [23] = species on record: Cavia porcellus; experiment: Open epicutaneous test for sensitization in presence of lactone 8 (pretreated with bihapten 1) as sensitizer on guinea pigs with skin intensity test scale (no reaction); Value indicates number of animals; in short: as §1
Cavia porcellus [24] = species on record: Cavia porcellus; experiment: Open epicutaneous test for sensitization in presence of lactone 8 (pretreated with bihapten 1) as sensitizer on guinea pigs with skin intensity test scale (erythema plus swelling going well beyond); Value indicates number of animals; in short: as §1
Cavia porcellus [25] = species on record: Cavia porcellus; experiment: Open epicutaneous test for sensitization in presence of lactone 8 (pretreated with bihapten 1) as sensitizer on guinea pigs with skin intensity test scale (slight erythema not covering the whole test area); Value indicates number of animals; in short: as §1
Cavia porcellus [26] = species on record: Cavia porcellus; experiment: Open cutaneous test for sensitization in presence of lactone 8 as sensitizer on guinea pigs with skin intensity test scale (erythema plus swelling going well beyond); Value indicates number of animals; in short: as §1
Cavia porcellus [27] = species on record: Cavia porcellus; experiment: Open epicutaneous test for sensitization in presence of lactone 8 (pretreated with bihapten 1) as sensitizer on guinea pigs with skin intensity test scale (erythema plus swelling of the test area); Value indicates number of animals; in short: as §1
Cavia porcellus [28] = species on record: Cavia porcellus; experiment: Open cutaneous test for sensitization in presence of lactone 8 as sensitizer on guinea pigs with skin intensity test scale (definite erythema covering the whole test area); Value indicates number of animals; in short: as §1
Cavia porcellus [29] = species on record: Cavia porcellus; experiment: Open epicutaneous test for sensitization in presence of lactone 8 (pretreated with bihapten 1) as sensitizer on guinea pigs with skin intensity test scale (definite erythema covering the whole test area); Value indicates number of animals; in short: as §1
Cavia porcellus [30] = species on record: Cavia porcellus; experiment: Open cutaneous test for sensitization in presence of lactone 8 as sensitizer on guinea pigs with skin intensity test scale (erythema plus swelling of the test area); Value indicates number of animals; in short: as §1
Cavia porcellus [31] = species on record: Cavia porcellus; experiment: Open epicutaneous test for sensitization in presence of bihapten 1 as sensitizer on guinea pigs with skin intensity test scale (erythema plus swelling going well beyond); Value indicates number of animals; in short: as §1
Cavia porcellus [32] = species on record: Cavia porcellus; experiment: Open cutaneous test for sensitization in presence of lactone 8 as sensitizer on guinea pigs with skin intensity test scale (slight erythema not covering the whole test area); Value indicates number of animals; in short: as §1

Which results are given for `C=C1CC(CCCCCCCCCc2cccc(O)c2O)OC1=O` (configuration not stated)?
Skin reaction (Cavia porcellus [1]): 8; Skin reaction (Cavia porcellus [2]): 0; Skin reaction (Cavia porcellus [3]): 0; Skin reaction (Cavia porcellus [4]): 0; No. of positive animals (Cavia porcellus [5]): 8; Skin reaction (Cavia porcellus [6]): 0; Average for skin reaction (Cavia porcellus [7]): 1.6; Average for skin reaction (Cavia porcellus [8]): 1; Skin reaction (Cavia porcellus [9]): 0; Skin reaction (Cavia porcellus [10]): 5; Skin reaction (Cavia porcellus [11]): 0; Skin reaction (Cavia porcellus [12]): 0; Skin reaction (Cavia porcellus [13]): 0; No. of positive animals (Cavia porcellus [14]): 8; Skin reaction (Cavia porcellus [15]): 0; No. of positive animals (Cavia porcellus [16]): 8; Average for skin reaction (Cavia porcellus [17]): 1; Skin reaction (Cavia porcellus [18]): 3; Skin reaction (Cavia porcellus [19]): 0; Skin reaction (Cavia porcellus [20]): 8; Skin reaction (Cavia porcellus [21]): 0

What does the source list for `C=C1CC(CCCCCCCCCc2cccc(OC)c2OC)OC1=O` (configuration not stated)?
Skin reaction (Cavia porcellus [22]): 0; Skin reaction (Cavia porcellus [23]): 0; Skin reaction (Cavia porcellus [24]): 0; Skin reaction (Cavia porcellus [25]): 6; No. of positive animals (Cavia porcellus [5]): 8; Skin reaction (Cavia porcellus [26]): 8; Skin reaction (Cavia porcellus [6]): 0; Average for skin reaction (Cavia porcellus [7]): 3; Skin reaction (Cavia porcellus [27]): 0; Average for skin reaction (Cavia porcellus [8]): 0.6; Skin reaction (Cavia porcellus [11]): 0; No. of positive animals (Cavia porcellus [14]): 8; Skin reaction (Cavia porcellus [28]): 0; No. of positive animals (Cavia porcellus [16]): 0; Average for skin reaction (Cavia porcellus [17]): 0; Skin reaction (Cavia porcellus [19]): 0; Skin reaction (Cavia porcellus [29]): 2; Skin reaction (Cavia porcellus [20]): 0; Skin reaction (Cavia porcellus [30]): 0; Skin reaction (Cavia porcellus [31]): 0; Skin reaction (Cavia porcellus [32]): 0
